In ChEMBL document CHEMBL5357072, “Structural Modification of Noscapine via Photoredox/Nickel Dual Catalysis for the Discovery of S-Phase Arresting Agents” (ACS Med Chem Lett, 2024):
Each block holds one molecule with its values, some of them ahead of it.

Assays:
MOLM-13 [1] = experiment: Induction of apoptosis in human MOLM-13 cells assessed as viable cells at 10 uM incubated for 48 hrs by Annexin V-FITC/PI staining based flow cytometric analysis (reference value: 92.24%); assay type: functional; conditions: read-out: Activity
JeKo-1 [2] = experiment: Antiproliferative activity against human JeKo-1 cells assessed as inhibition of cell growth incubated for 48 hrs by CCK8 assay; assay type: functional, cell-based; conditions: JeKo-1, 48 h
Procedure, shortened: (§1)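 CCK-8 growth-inhibition assay in the malignant haematological lines MOLM-13, NB4 and Jeko-1 and in normal PBMC. Cells were treated across a range of doses and IC50 taken as the half-maximal growth-inhibitory concentration. Data are mean ± SD of triplicate samples, and experiments were repeated at least three times.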

MOLM-13 [3] = experiment: Induction of apoptosis in human MOLM-13 cells assessed as early apoptotic cells at 10 uM incubated for 48 hrs by Annexin V-FITC/PI staining based flow cytometric analysis (reference value: 4.10%); assay type: functional
MOLM-13 [4] = experiment: Cell cycle arrest in human MOLM-13 cells assessed as accumulation of G2/M phase cells at 10 uM incubated for 24 hrs by RNase A/PI staining based flow cytometry analysis (reference value: 11.74%); assay type: functional
NB-4 [5] = experiment: Antiproliferative activity against human NB4 cells assessed as inhibition of cell growth incubated for 48 hrs by CCK8 assay; assay type: functional, cell-based; conditions: NB-4, 48 h; procedure, shortened: as §1
A549 = experiment: Antiproliferative activity against human A549 cells assessed as cell growth inhibition at 10 uM incubated for 48 hrs by CCK8 assay relative to control; assay type: functional; conditions: read-out: GI
Procedure, shortened: (§2)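 Single-concentration screen of six cancer cell lines. Cells were exposed to 10 μM compound and growth was measured by CCK-8 assay. Results are reported as inhibition rate at 10 μM.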

MOLM-13 [6] = experiment: Antiproliferative activity against human MOLM-13 cells assessed as cell growth inhibition at 10 uM incubated for 48 hrs by CCK8 assay relative to control; assay type: functional; conditions: read-out: GI; procedure, shortened: as §2
MOLM-13 [7] = experiment: Induction of apoptosis in human MOLM-13 cells assessed as necrotic cells at 10 uM incubated for 48 hrs by Annexin V-FITC/PI staining based flow cytometric analysis (reference value: 0.48%); assay type: functional
MOLM-13 [8] = experiment: Antiproliferative activity against human MOLM-13 cells assessed as inhibition of cell growth incubated for 48 hrs by CCK8 assay; assay type: functional, cell-based; conditions: MOLM-13, 48 h; procedure, shortened: as §1
HeLa = experiment: Antiproliferative activity against human HeLa cells assessed as cell growth inhibition at 10 uM incubated for 48 hrs by CCK8 assay relative to control; assay type: functional; conditions: read-out: GI; procedure, shortened: as §2
MOLM-13 [9] = experiment: Cell cycle arrest in human MOLM-13 cells assessed as accumulation of G0/G1 phase cells at 10 uM incubated for 24 hrs by RNase A/PI staining based flow cytometry analysis (reference value: 38.14%); assay type: functional
MOLM-13 [10] = experiment: Cell cycle arrest in human MOLM-13 cells assessed as accumulation of S phase cells at 10 uM incubated for 24 hrs by RNase A/PI staining based flow cytometry analysis (reference value: 50.12%); assay type: functional
NB-4 [11] = experiment: Antiproliferative activity against human NB4 cells assessed as cell growth inhibition at 10 uM incubated for 48 hrs by CCK8 assay relative to control; assay type: functional; conditions: read-out: GI; procedure, shortened: as §2
U-251 = experiment: Antiproliferative activity against human U-251 cells assessed as cell growth inhibition at 10 uM incubated for 48 hrs by CCK8 assay relative to control; assay type: functional; conditions: read-out: GI; procedure, shortened: as §2
JeKo-1 [12] = experiment: Antiproliferative activity against human JeKo-1 cells assessed as cell growth inhibition at 10 uM incubated for 48 hrs by CCK8 assay relative to control; assay type: functional; conditions: read-out: GI; procedure, shortened: as §2
MOLM-13 [13] = experiment: Induction of apoptosis in human MOLM-13 cells assessed as late apoptotic cells at 10 uM incubated for 48 hrs by Annexin V-FITC/PI staining based flow cytometric analysis (reference value: 3.17%); assay type: functional

IC50 (MOLM-13 [8]): 15.3 µM
SMILES: COc1ccc2c(c1OC)C(=O)O[C@@H]2[C@H]1c2c(c(Br)c3c(c2OC)OCO3)CCN1C
viability at 10 µM (MOLM-13 [1]): 78.1%
IC50 (JeKo-1 [2]): 11.5 µM
Activity (MOLM-13 [3]): 10.63%
Activity (MOLM-13 [4]): 36.44%
IC50 (NB-4 [5]): 16.3 µM
inhibition of growth at 10 µM (A549): 15.9%
inhibition of growth at 10 µM (MOLM-13 [6]): 41.9%
Activity (MOLM-13 [7]): 0.69%
inhibition of growth at 10 µM (HeLa): 28.1%
Activity (MOLM-13 [9]): 32.96%
Activity (MOLM-13 [10]): 30.6%
inhibition of growth at 10 µM (NB-4 [11]): 38.3%
inhibition of growth at 10 µM (U-251): < 5%
inhibition of growth at 10 µM (JeKo-1 [12]): 48.9%
Activity (MOLM-13 [13]): 10.56%

SMILES: CCCCc1c2c(c(OC)c3c1OCO3)[C@H]([C@H]1OC(=O)c3c1ccc(OC)c3OC)N(C(=O)OC(C)(C)C)CC2
inhibition of growth at 10 µM (A549): < 5%
inhibition of growth at 10 µM (MOLM-13 [6]): 48.6%
inhibition of growth at 10 µM (HeLa): < 5%
inhibition of growth at 10 µM (NB-4 [11]): 10%
inhibition of growth at 10 µM (U-251): < 5%
inhibition of growth at 10 µM (JeKo-1 [12]): 11.4%

IC50 (MOLM-13 [8]): 4.37 µM
SMILES: COc1ccc2c(c1OC)C(=O)O[C@@H]2[C@H]1c2c(c(CC3CN(C(=O)OCc4ccccc4)C3)c3c(c2OC)OCO3)CCN1C
IC50 (JeKo-1 [2]): 5.11 µM
IC50 (NB-4 [5]): 10.7 µM

IC50 (MOLM-13 [8]): > 20 µM
SMILES: COc1ccc2c(c1OC)C(=O)O[C@@H]2[C@H]1c2c(c(CC3CN(C)C3)c3c(c2OC)OCO3)CCN1C
IC50 (JeKo-1 [2]): > 20 µM
IC50 (NB-4 [5]): > 20 µM

SMILES: COc1ccc2c(c1OC)C(=O)O[C@@H]2[C@H]1c2c(c(CCCc3ccccc3)c3c(c2OC)OCO3)CCN1C(=O)OC(C)(C)C
inhibition of growth at 10 µM (A549): < 5%
inhibition of growth at 10 µM (MOLM-13 [6]): 63.2%
inhibition of growth at 10 µM (HeLa): < 5%
inhibition of growth at 10 µM (NB-4 [11]): 25.1%
inhibition of growth at 10 µM (U-251): < 5%
inhibition of growth at 10 µM (JeKo-1 [12]): 13.7%

IC50 (MOLM-13 [8]): 6.47 µM
SMILES: CCNC(=O)N1CCc2c(CC3CN(C(=O)OCc4ccccc4)C3)c3c(c(OC)c2[C@@H]1[C@H]1OC(=O)c2c1ccc(OC)c2OC)OCO3
IC50 (JeKo-1 [2]): 6.97 µM
IC50 (NB-4 [5]): 10.4 µM
